Experimental data: paper PMC5749250 (Cell chemical biology, 2017)

Legend:
[1] = target: USP7 catalytic domain (amino acids 208–560) (Homo sapiens, UniProt Q93009); test: Ub-AMC assay, USP7 catalytic domain; format: biochemical; settings: for inhibition of USP7: catalytic domain, Ub-AMC, concentrations up to 100 μM
How it was run: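 Human USP7 catalytic domain (residues 208–560) was expressed in E. coli BL21(DE3), purified on Ni-NTA, thrombin-treated, gel-filtered and used at 250 nM. 2 uM Ub-AMC was then added. Fluorescence (ex 345/em 445 nm) was read every minute for 30 min. IC50 came from initial rates plotted against concentration.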

[2] = Solubility in aqueous buffer; format: physicochemical
USP7 = settings: read-out: IC50, USP7; ref Altun et al., 2011; Ritorto et al., 2014; cited from earlier work
USP10 = settings: ref Altun et al., 2011; Ritorto et al., 2014; cited from earlier work
USP47 = settings: ref Altun et al., 2011; Ritorto et al., 2014; cited from earlier work
[3] = target: full-length USP7 (amino acids 1–1102) (Homo sapiens, UniProt Q93009); test: Ub-AMC assay, full-length USP7; format: biochemical; settings: XL188 vs 1
How it was run: (§1)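 Full-length USP7 (1–1102), wild type or Q351 mutant, was expressed in E. coli BL21(DE3), purified by Ni-NTA and Superdex 200 and used at 50 nM. 2 uM Ub-AMC was added and fluorescence (345/445 nm) read each minute over 30 min. Initial rates against concentration gave IC50.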

panel of purified DUBs = test: Selectivity profiling; format: biochemical
full-length USP7Q351S = full-length USP7Q351S (Homo sapiens, UniProt Q93009, Q351S); test: Ub-AMC assay, full-length USP7Q351S; format: biochemical; settings: dose-response, amino acids 1–1102
How it was run: as §1

native USP7 = native USP7 (Homo sapiens, UniProt Q93009); test: Competitive activity based protein profiling with HA-Ub-Vs in HEK293T lysates; format: binding
[4] = Mouse liver microsome stability; format: in vitro ADME; settings: liver microsomes
MCF7 cells = test: HDM2, p53 and p21 protein levels in MCF7 cells; format: cell-based; settings: 16 hours
How it was run: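 MCF7 cells grown in RPMI with 10% heat-inactivated FBS and penicillin/streptomycin at 37 °C, 5% CO2. Treated with test compound or DMSO for 16 h. Where used, cycloheximide (50 ug/ml) was added at 14 h. Cells were washed in PBS and lysed in modified RIPA buffer with phosphatase and protease inhibitors. Protein was quantified by BCA, then immunoblotted for mdm2, p53, p21, GAPDH and USP7.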

MM.1S cells = test: HDM2, p53 and p21 protein levels in MM.1S cells; format: cell-based; settings: 6 hours
How it was run: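 MM.1S cells were cultured in RPMI with 10% heat-inactivated FBS and penicillin/streptomycin (37 °C, 5% CO2). They were exposed to test compound or DMSO for 6 h, with or without 50 ug/ml cycloheximide added at 4 h. After a PBS wash, cells were lysed in modified RIPA containing phosphatase and protease inhibitors. Lysates were BCA-normalised and immunoblotted for mdm2, p53, p21, GAPDH and USP7.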

Chain of USP7 catalytic domain (amino acids 208–560) (Q93009 208-560): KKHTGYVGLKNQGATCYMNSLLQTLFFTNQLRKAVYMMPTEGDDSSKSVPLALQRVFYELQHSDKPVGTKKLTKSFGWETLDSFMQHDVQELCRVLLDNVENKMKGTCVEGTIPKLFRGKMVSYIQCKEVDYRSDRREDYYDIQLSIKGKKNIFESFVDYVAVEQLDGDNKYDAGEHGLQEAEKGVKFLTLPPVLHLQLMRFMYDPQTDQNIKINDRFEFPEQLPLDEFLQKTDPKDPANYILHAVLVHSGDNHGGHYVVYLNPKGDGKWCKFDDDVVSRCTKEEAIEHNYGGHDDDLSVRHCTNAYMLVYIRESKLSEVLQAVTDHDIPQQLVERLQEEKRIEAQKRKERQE
Chain of full-length USP7Q351S (Q93009 whole entry Q351S, the tested form may be a part): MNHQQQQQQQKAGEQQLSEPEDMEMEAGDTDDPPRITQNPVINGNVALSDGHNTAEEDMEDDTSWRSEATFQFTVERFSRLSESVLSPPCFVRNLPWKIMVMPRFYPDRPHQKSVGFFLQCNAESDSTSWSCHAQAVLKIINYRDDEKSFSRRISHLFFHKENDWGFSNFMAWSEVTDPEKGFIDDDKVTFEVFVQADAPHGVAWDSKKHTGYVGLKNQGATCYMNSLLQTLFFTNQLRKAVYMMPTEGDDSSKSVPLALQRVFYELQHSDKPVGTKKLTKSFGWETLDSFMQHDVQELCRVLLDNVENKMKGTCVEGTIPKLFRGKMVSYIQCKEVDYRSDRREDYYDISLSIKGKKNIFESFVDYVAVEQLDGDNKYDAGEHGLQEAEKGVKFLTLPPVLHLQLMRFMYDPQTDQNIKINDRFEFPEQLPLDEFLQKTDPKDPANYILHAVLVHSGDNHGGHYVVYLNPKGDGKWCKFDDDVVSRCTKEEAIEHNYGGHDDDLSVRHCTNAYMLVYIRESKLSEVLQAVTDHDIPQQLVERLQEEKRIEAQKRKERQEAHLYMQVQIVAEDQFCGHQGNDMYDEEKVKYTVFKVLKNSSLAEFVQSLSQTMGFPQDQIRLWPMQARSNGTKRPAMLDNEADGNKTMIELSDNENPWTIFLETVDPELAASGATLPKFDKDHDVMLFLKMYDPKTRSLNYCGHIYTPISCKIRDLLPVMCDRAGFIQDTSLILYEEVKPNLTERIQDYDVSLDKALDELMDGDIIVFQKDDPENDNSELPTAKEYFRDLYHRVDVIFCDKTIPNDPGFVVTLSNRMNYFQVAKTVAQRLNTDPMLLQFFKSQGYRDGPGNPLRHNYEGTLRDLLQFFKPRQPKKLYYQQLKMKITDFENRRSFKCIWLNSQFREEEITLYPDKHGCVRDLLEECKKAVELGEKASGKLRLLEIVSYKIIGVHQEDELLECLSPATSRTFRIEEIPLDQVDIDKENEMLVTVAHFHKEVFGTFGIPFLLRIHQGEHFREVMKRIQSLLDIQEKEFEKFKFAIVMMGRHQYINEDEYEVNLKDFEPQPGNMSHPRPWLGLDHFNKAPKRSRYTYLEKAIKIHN
Chain of full-length USP7 (amino acids 1–1102) (Q93009 whole entry, the tested form may be a part): as the sequence (Q93009 whole entry Q351S, the tested form may be a part) above, with S351Q counted along it
Chain of native USP7 (Q93009 whole entry): as the sequence (Q93009 whole entry Q351S, the tested form may be a part) above, with S351Q counted along it

With `O=C(CCc1ccccc1)N1CCC(Cn2cnc3cc(Cl)ccc3c2=O)CC1` [Compound 2, 7-chloro-3-((1-(3-phenylpropanoyl)piperidin-4-yl)methyl)quinazolin-4(3H)-one] the “inhibition of USP7” value [1] was “little inhibition”.
For `N#CC1(Cn2cnc3cc(Cl)ccc3c2=O)CCN(C(=O)CCc2ccccc2)CC1` [Compound 3, 4-((7-chloro-4-oxoquinazolin-3(4H)-yl)methyl)-1-(3-phenylpropanoyl)piperidine-4-carbonitrile], the “inhibition of USP7” value [1] was “little inhibition”.
In the case of `O=c1c2ccc(Cl)cc2ncn1CC1(O)CCN(CCCc2ccccc2)CC1` [Compound 4, 7-chloro-3-((4-hydroxy-1-(3-phenylpropyl)piperidin-4-yl)methyl)quinazolin-4(3H)-one], the “inhibition of USP7” value [1] is reported as “abrogated USP7 activity”.
With `O=C(CCc1ccccc1)N1CCC(O)(Cn2cnc3cc(Cl)ccc3c2=O)C1` (stereo not drawn) [Compound 5, 7-chloro-3-((3-hydroxy-1-(3-phenylpropanoyl)pyrrolidin-3-yl)methyl)quinazolin-4(3H)-one] the “inhibition of USP7” value [1] was “abrogated USP7 activity”.
For `CC(=O)N1CCC(O)(Cn2cnc3cc(Cl)ccc3c2=O)CC1` [Compound 6, 3-((1-acetyl-4-hydroxypiperidin-4-yl)methyl)-7-chloroquinazolin-4(3H)-one], the IC50 [1] was > 100 µM.
In the case of `O=C(Cc1ccccc1)N1CCC(O)(Cn2cnc3cc(Cl)ccc3c2=O)CC1` [Compound 7, 7-chloro-3-((4-hydroxy-1-(2-phenylacetyl)piperidin-4-yl)methyl)quinazolin-4(3H)-one], the IC50 [1] is reported as > 100 µM.
For `CC(CC(=O)N1CCC(O)(Cn2cnc3cc(Cl)ccc3c2=O)CC1)c1ccccc1` (stereo not drawn) [Compound 8, 7-chloro-3-((4-hydroxy-1-(3-phenylbutanoyl)piperidin-4-yl)methyl)quinazolin-4(3H)-one], the “fold improvement of biochemical potency” value ([1]; relative to 1) was “approximately 10 fold”.
In the case of `C[C@H](CC(=O)N1CCC(O)(Cn2cnc3cc(Cl)ccc3c2=O)CC1)c1ccccc1` [Compound 9, (R)-7-chloro-3-((4-hydroxy-1-(3-phenylbutanoyl)piperidin-4-yl)methyl)quinazolin-4(3H)-one], the “fold more potent than the (S)-stereoisomer (10)” value ([1]; (R)- vs (S)-stereoisomer) is reported as “approximately 100 fold” and the “solubility in aqueous buffer” value [2] is reported as “poor”.
In the case of `CC(=O)c1cc([N+](=O)[O-])c(Sc2ccc(F)cc2F)s1` [Compound P22077], the IC50 (USP7) is listed as […], the “inhibition of USP10 compared with USP7” value (USP10) is listed as “equipotent” and the “inhibition of USP47 compared with USP7” value (USP47) is listed as “equipotent”.
In the case of `C[C@H](CC(=O)N1CCC(O)(Cn2cnc3cc(NC(=O)CCN4CCN(C)CC4)ccc3c2=O)CC1)c1ccccc1` [XL188, (R)-N-(3-((4-hydroxy-1-(3-phenylbutanoyl)piperidin-4-yl)methyl)-4-oxo-3,4-dihydroquinazolin-7-yl)-3-(4-methylpiperazin-1-yl)propanamide], the IC50 [1] is reported as 0.193 µM, the “fold improvement in biochemical inhibition of USP7 compared to 1” value [3] is reported as 100 fold and the “inhibition of DUBs other than USP7, panel of 41 purified DUBs” value (panel of purified DUBs; 10 μM compound, Ub-Rho as substrate) is reported as “little to no inhibition”. The “inhibition of full-length USP7Q351S” value (full-length USP7Q351S) was “resistant”, the IC50 (native USP7) was ~0.9 µM and the half-life [4] was 31 min. For the same compound, the “levels of p53 and p21” value (MCF7 cells) was “increased”, the HDM2 level (MCF7 cells; cycloheximide for the last 2 hours) was “Degradation of HDM2” and the HDM2 level (MM.1S cells) was “loss of HDM2”. The “levels of p21 and p53” value (MM.1S cells) was “increase”.
With `C[C@@H](CC(=O)N1CCC(O)(Cn2cnc3cc(NC(=O)CCN4CCN(C)CC4)ccc3c2=O)CC1)c1ccccc1` [XL203C, (S)-N-(3-((4-hydroxy-1-(3-phenylbutanoyl)piperidin-4-yl)methyl)-4-oxo-3,4-dihydroquinazolin-7-yl)-3-(4-methylpiperazin-1-yl)propanamide] the “inhibition of other DUBs” value (panel of purified DUBs; Figure S1G, Table S1, concentration not given) was “no significant inhibition” and the “levels of p53 and p21” value (MCF7 cells) was “no observable change”.
